Measurements: ChEMBL document CHEMBL1136717, “Trypanocidal activity of conformationally restricted pentamidine congeners” (J Med Chem, 2003)
Activity calls are given as the source filed them. No cut-off for these calls is given here.

Assays:
[1] = test system: Calf thymus DNA; experiment: DNA binding affinity using calf thymus DNA.; type: nucleic-acid assay; conditions: Bos taurus
In short: (§1)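 Thermal denaturation of calf thymus DNA or poly(dA-dT) at a 1:5 compound to base pair ratio. Binding affinity is reported as ΔTm, the shift in the midpoint (Tm) of the melting curve.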

[2] = test system: Nucleic Acid; experiment: DNA binding affinity using poly(dA-dT).; type: nucleic-acid assay; in short: as §1
[3] = test system: Trypanosoma brucei; experiment: In vitro inhibitory concentration against mice infected with Trypanosoma brucei pentamidine-sensitive strain (EATRO Lab 110).; type: functional, organism-based
[4] = test system: Trypanosoma brucei; experiment: In vitro inhibitory concentration against mice infected with Trypanosoma brucei rhodesiense (KETRI 243).; type: functional, organism-based
[5] = test system: Trypanosoma brucei; experiment: In vitro inhibitory concentration against mouse infected with Trypanosoma brucei rhodesiense (kETRI 243As-10-3); type: functional, organism-based
[6] = test system: Trypanosoma brucei rhodesiense; experiment: In vitro inhibitory concentration against mouse infected with Trypanosoma brucei rhodesiense (KETRI 269)
[7] = test system: Mus musculus; experiment: Ratio of number of cured to that of total after intraperitoneal administration (1.0 mg/kg) once a day for 3 days in mouse infected with Trypanosoma brucei (EATRO Lab 110);(0/3 of animals were cured); type: functional, organism-based
[8] = test system: Mus musculus; experiment: Ratio of number of cured to that of total after intraperitoneal administration (10.0 mg/kg) once a day for 3 days in mouse infected with Trypanosoma brucei (EATRO Lab 110); (3/3 of animals were cured); type: functional, organism-based
[9] = test system: Mus musculus; experiment: Ratio of number of cured to that of total after intraperitoneal administration (2.5 mg/kg) once a day for 3 days in mouse infected with Trypanosoma brucei (EATRO Lab 110); (1/3 of animals were cured); type: functional, organism-based
[10] = test system: Mus musculus; experiment: Ratio of number of cured to that of total after intraperitoneal administration (25 mg/kg) once a day for 3 days in mouse infected with Trypanosoma brucei (EATRO Lab 110); (3/3 of animals were cured); type: functional, organism-based
[11] = test system: Mus musculus; experiment: Ratio of number of cured to that of total after intraperitoneal administration (5.0 mg/kg) once a day for 3 days in mouse infected with Trypanosoma brucei (EATRO Lab 110); (2/3 of animals were cured); type: functional, organism-based
[12] = test system: Trypanosoma brucei; experiment: Mean survival dose (5.0 mg/kg) after intraperitoneal administration once a day for 3 days in mouse infected with Trypanosoma brucei (EATRO Lab 110); type: functional
In short: (§2)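 Female Swiss-Webster mice (20 g) infected ip with 2.5×10^5 trypanosomes from rat blood; treatment began 24 h later. Drug dissolved in distilled water, given ip once daily for 3 days, three mice per dose. Tail blood smears checked weekly. MSD is the mean survival of mice dying of infection, excluding cures. Cure means survival >30 days beyond the last control death with a clear smear.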

[13] = test system: Trypanosoma brucei; experiment: Mean survival dose (1.0 mg/kg) after intraperitoneal administration once a day for 3 days in mouse infected with Trypanosoma brucei (EATRO Lab 110); type: functional; in short: as §2
[14] = test system: Trypanosoma brucei; experiment: Mean survival dose (2.5 mg/kg) after intraperitoneal administration once a day for 3 days in mouse infected with Trypanosoma brucei (EATRO Lab 110); type: functional; in short: as §2
[15] = test system: Mus musculus; experiment: Ratio of number of cured to that of total after intraperitoneal administration (10.0 mg/kg) once a day for 3 days in mouse infected with Trypanosoma brucei (EATRO Lab 110); (1/3 of animals were cured); type: functional, organism-based
[16] = test system: Mus musculus; experiment: Ratio of number of cured to that of total after intraperitoneal administration (2.5 mg/kg) once a day for 3 days in mouse infected with Trypanosoma brucei (EATRO Lab 110); (0/3 of animals were cured); type: functional, organism-based
[17] = test system: Mus musculus; experiment: Ratio of number of cured to that of total after intraperitoneal administration (25 mg/kg) once a day for 3 days in mouse infected with Trypanosoma brucei (EATRO Lab 110);(3/3 of animals were cured); type: functional, organism-based
[18] = test system: Mus musculus; experiment: Ratio of number of cured to that of total after intraperitoneal administration (5.0 mg/kg) once a day for 3 days in mouse infected with Trypanosoma brucei (EATRO Lab 110); (0/3 of animals were cured); type: functional, organism-based
[19] = test system: Mus musculus; experiment: Ratio of number of cured to that of total after intraperitoneal administration (1.0 mg/kg) once a day for 3 days in mouse infected with Trypanosoma brucei (EATRO Lab 110); (0/3 of animals were cured); type: functional, organism-based
[20] = test system: Trypanosoma brucei; experiment: Mean survival dose (10.0 mg/kg) after intraperitoneal administration once a day for 3 days in mouse infected with Trypanosoma brucei (EATRO Lab 110); type: functional; in short: as §2
[21] = test system: Mus musculus; experiment: Ratio of number of cured to that of total after intraperitoneal administration (2.5 mg/kg) once a day for 3 days in mouse infected with Trypanosoma brucei (EATRO Lab 110); (3/3 of animals were cured); type: functional, organism-based
[22] = test system: Mus musculus; experiment: Ratio of number of cured to that of total after intraperitoneal administration (25 mg/kg) once a day for 3 days in mouse infected with Trypanosoma brucei (EATRO Lab 110); (0/3 of animals were cured); type: functional, organism-based
[23] = test system: Mus musculus; experiment: Ratio of number of cured to that of total after intraperitoneal administration (5.0 mg/kg) once a day for 3 days in mouse infected with Trypanosoma brucei (EATRO Lab 110); (3/3 of animals were cured); type: functional, organism-based
[24] = test system: Trypanosoma brucei; experiment: Mean survival dose (25.0 mg/kg) after intraperitoneal administration once a day for 3 days in mouse infected with Trypanosoma brucei (EATRO Lab 110); Compound was toxic.; type: functional; in short: as §2

Row | SMILES | DNA binding [1] | DNA binding [2] | IC50 [3] | IC50 [4] | IC50 [5] | IC50 [6] | further results
1 | N=C(N)c1ccc(OCCCCCOc2ccc(C(=N)N)cc2)cc1 [PENTAMIDINE] | 11.1 °C | 20.6 °C | 0.8 nM | 3.1 nM | 5 nM | 3.2 nM | 
2 | N=C(N)c1ccc(NC(=O)c2cccc(C(=O)Nc3ccc(C(=N)N)cc3)n2)cc1 | 7.1 °C | 15.9 °C | > 1000 nM | > 1000 nM | > 1000 nM | > 1000 nM | 
3 | O=C(Nc1ccc(C2=NCCN2)cc1)C1C[C@H]1C(=O)Nc1ccc(C2=NCCN2)cc1 (stereo not given in full) | 6 °C | 9.6 °C | > 1000 nM | 440 nM | 810 nM | > 1000 nM | 
4 | CC(C)/N=C(\N)c1ccc(N2CCCN(c3ccc(/C(N)=N/C(C)C)cc3)CC2)cc1 | 13.8 °C | 20 °C | > 1000 nM | 900 nM | 125 nM |  | 
5 | c1cc(C2=NCCN2)ccc1CC1CCCN(c2ccc(C3=NCCN3)cc2)C1 (stereo not given) | 9.9 °C | 14.1 °C | 86 nM | 85 nM | 79 nM | 15 nM | 
6 | N=C(N)c1ccc(OC[C@@H]2C[C@H]2COc2ccc(C(=N)N)cc2)cc1 | 11.1 °C | 20.3 °C | 9.4 nM | 45 nM | 0.17 nM | 15.5 nM | 
7 | CCCCNC(=N)c1ccc(N2CCCN(c3ccc(C(=N)NCCCC)cc3)CC2)cc1 | 11.8 °C | 13.3 °C | 180 nM | 79 nM | 78 nM |  | 
8 | C(=C1CCN(Cc2ccc(C3=NCCN3)cc2)CC1)c1ccc(C2=NCCN2)cc1 | 17 °C | 19.4 °C | 540 nM | 465 nM | 90 nM | 265 nM | 
9 | N=C(NC1CC1)c1ccc(N2CCCN(c3ccc(C(=N)NC4CC4)cc3)CC2)cc1 | 15.3 °C | 23.6 °C | 870 nM | 810 nM | 850 nM |  | 
10 | c1cc(C2=NCCN2)ccc1CC1CCN(c2ccc(C3=NCCN3)cc2)CC1 | 21 °C | 33.9 °C | 169 nM | 185 nM | 88 nM | 155 nM | 
11 | N=C(N)c1ccc(N2CCCN(c3ccc(C(=N)N)cc3)CC2)cc1 | 15 °C | 23.1 °C | 2.15 nM | 2.71 nM | 3.3 nM | 7.1 nM | Ratio [7]: inactive; Ratio [8]: Active; Ratio [9]: Partially active; Ratio [10]: Active; Ratio [11]: Partially active; MSD [12]: 12 days; MSD [13]: 8.3 days; MSD [14]: 16.5 days
12 | c1cc(N2CCCN(c3ccc(C4=NCCN4)cc3)CC2)ccc1C1=NCCN1 | 15 °C | 24 °C | 27.5 nM | 52 nM | 23 nM | 155 nM | Ratio [15]: Partially active; Ratio [16]: inactive; Ratio [17]: Active; Ratio [18]: inactive; Ratio [19]: inactive; MSD [12]: 7.7 days; MSD [13]: 4.7 days; MSD [20]: 14 days; MSD [14]: 4.3 days
13 | C(=C1\CCCN(c2ccc(C3=NCCN3)cc2)C1)/c1ccc(C2=NCCN2)cc1 | 12 °C | 15.5 °C | 71 nM | 84 nM | 84 nM | 88 nM | 
14 | CC(C)(C)/N=C(\N)c1ccc(N2CCCN(c3ccc(/C(N)=N/C(C)(C)C)cc3)CC2)cc1 | 4.1 °C | 7.4 °C | > 1000 nM | > 1000 nM | > 1000 nM |  | 
15 | N=C(NCCO)c1ccc(N2CCCN(c3ccc(/C(N)=N/CCO)cc3)CC2)cc1 | 11.1 °C | 14.7 °C | > 1000 nM | > 1000 nM | > 1000 nM |  | 
16 | c1cc(N2CCN(c3ccc(C4=NCCN4)cc3)CC2)ccc1C1=NCCN1 | 15 °C | 19.4 °C | 18.5 nM | 13.5 nM | 100 nM | 13 nM | Ratio [8]: Active; Ratio [21]: Active; Ratio [22]: inactive; Ratio [19]: inactive; Ratio [23]: Active; MSD [24]: 19.7 days; MSD [13]: 10.3 days
